The text below walks through data of the array DNA melting data of Ke et al. (doi:10.1101/2024.01.08.574731).

Data set [1] in a line: folding enthalpy; higher = less favourable; fluorescence melt of hairpins on a sequencing array, two-state fit. As to conditions: sodium 0.088 M. In short, it runs like this:
(§1)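 Bootstrapped two-state fits yielded melting temperature and folding enthalpy for library hairpins. Cy3 fluorescence, with annealed Cy3 and quencher oligos, was imaged on a sequenced MiSeq flow cell in 50 mM Na-HEPES pH 8.0, 25 mM NaCl in 2.5 °C steps up to 60 °C, and normalised to pre-quench Cy3 and to control constructs. Four replicates were combined by inverse variance, and fitted temperatures were raised by 9.35 °C to match UV melts.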

Data set [2] can be described thus: melting temperature; fluorescence melt of hairpins on a sequencing array, two-state fit, raised by 9.35 °C to match UV melts. The conditions noted are these: sodium 0.088 M. The procedure, abridged: as §1

For GGTGTTGGAAACGACACC (((((.(....).))))), the folding enthalpy in data set [1] was -50.3 kcal/mol. Also, the Tm in data set [2] was determined as 54.3 °C.
For GGTTAACCGAAAGGTACC (((..(((....)))))) the same measures were -17.4 kcal/mol and 38 °C.
For the sequence GGTTAACGAAAGTTTACC (((.(((....))).))), the folding enthalpy in data set [1] was -33.3 kcal/mol. In data set [2], the Tm amounted to 45.2 °C.
For GGTTAATCGAAAGATACC (((..(((....)))))) the same measures were -17.1 kcal/mol and 29.2 °C.
Take GGTTACCGAAAGGTCACC (((.(((....))).))): the folding enthalpy in data set [1] was -27.7 kcal/mol. The Tm in data set [2] was 49.1 °C.
As for GGTTACGAAAGTAAAACC ((((((....)))..))), in data set [1], the folding enthalpy is -24.3 kcal/mol. Also, the Tm in data set [2] turned out to be 36.6 °C.
For the sequence GGTTACGAAAGTAACACC ((((((....)))..))), in data set [1], the folding enthalpy is -12.7 kcal/mol. In data set [2], the Tm is 44.6 °C.
Take GGTTACGAAAGTAGCACC ((((((....)))..))): the folding enthalpy in data set [1] is -14.5 kcal/mol. Further, the Tm in data set [2] stood at 31.7 °C.
For GGTTACGGAAACGTAATC (.(((((....))))).), in that order: -30.5 kcal/mol and 45.5 °C.
For GGTTAGACGAAAGTCACC (((..(((....)))))), the folding enthalpy in data set [1] was -6.17 kcal/mol. Besides, the Tm in data set [2] amounted to 27 °C.
For GGTTAGGCGAAAGCCACC (((..(((....)))))), in that order: -12.5 kcal/mol and 42.9 °C.
For GGTTAGGGAAACCTGACC (((.(((....))).))), the folding enthalpy in data set [1] is -33 kcal/mol. In data set [2], the Tm worked out at 48 °C.
Regarding GGTTATACGAAAGTAACC (((..(((....)))))), the folding enthalpy in data set [1] was -14.7 kcal/mol. For the same sequence, in data set [2], the Tm is 38.1 °C.
GGTTCACCGAAAGGTACC (((..(((....)))))): the folding enthalpy in data set [1] is -11.9 kcal/mol. Moreover, in data set [2], the Tm was determined as 32.2 °C.
For GGTTCACGAAAGTGCACC (((.(((....))).))), in that order: -29.7 kcal/mol and 50.5 °C.
As to GGTTCACGAAAGTGTACC (((.(((....))).))), the folding enthalpy in data set [1] was -36.4 kcal/mol. Moreover, in data set [2], the Tm came out at 52.4 °C.
As to GGTTCAGGAAACCGAACC (((((.(....).))))), the folding enthalpy in data set [1] is -26.5 kcal/mol. Further, the Tm in data set [2] turned out to be 47.8 °C.
For the sequence GGTTCAGGAAACTGGACC (((.(((....))).))), in data set [1], the folding enthalpy was -44.8 kcal/mol. Moreover, in data set [2], the Tm came to 50.7 °C.
For the sequence GGTTCCCGAAAGGGCACC (((.(((....))).))), the folding enthalpy in data set [1] is -26.2 kcal/mol. Further, the Tm in data set [2] stood at 51.6 °C.
With GGTTCCGAAAGGAATACC ((((((....)))..))), the folding enthalpy in data set [1] is -14.1 kcal/mol. In addition, the Tm in data set [2] was 41.5 °C.
For GGTTCCGAAAGGACTACC ((((((....)))..))), in that order: -15.3 kcal/mol and 36.1 °C.
For GGTTCCGAAAGGAGGACC ((((((....)))..))) the same measures were -18.8 kcal/mol and 38.1 °C.
GGTTCCGAAAGGAGTACC ((((((....)))..))): in data set [1], the folding enthalpy was -21 kcal/mol. Besides, in data set [2], the Tm amounted to 38.9 °C.
For GGTTCCGAAAGGATCACC ((((((....)))..))) the same measures were -14.7 kcal/mol and 33.1 °C.
For GGTTCGCGAAAGCGACC (((.(((....)))))), in that order: -14.9 kcal/mol and 61.7 °C.
GGTTCGGGAAACCGGACC (((.(((....))).))): in data set [1], the folding enthalpy was -39.5 kcal/mol. Further, in data set [2], the Tm turned out to be 58.3 °C.
GGTTCGGGAAACCGGATC (.(.(((....))).).): the folding enthalpy in data set [1] is -18.3 kcal/mol. The Tm in data set [2] worked out at 38.2 °C.
Consider GGTTCTCCGAAAGGAACC (((..(((....)))))), for which the folding enthalpy in data set [1] was -20.8 kcal/mol. Moreover, in data set [2], the Tm came out at 42.9 °C.
As for GGTTCTCGAAAGAGTACC (((.(((....))).))), the folding enthalpy in data set [1] is -26.1 kcal/mol. Also, in data set [2], the Tm is 46.7 °C.
Regarding GGTTCTGGAAACAAAACC ((((.((....)).)))), in data set [1], the folding enthalpy was -16.3 kcal/mol. In data set [2], the Tm was 28.5 °C.
In the case of GGTTCTGGAAACAGAACC (((((((....))))))), the folding enthalpy in data set [1] is -46.5 kcal/mol. Moreover, the Tm in data set [2] came out at 60.8 °C.
For GGTTGAACGAAAGTTACC (((..(((....)))))), the folding enthalpy in data set [1] is -13.2 kcal/mol. The Tm in data set [2] was determined as 31.1 °C.
For GGTTGACGAAAGTCCACC (((.(((....))).))), in that order: -32 kcal/mol and 50.5 °C.
For GGTTGAGGAAACTCAACC (((((((....))))))) the same measures were -40.1 kcal/mol and 60.7 °C.
As for GGTTGAGGAAACTCGACC (((.(((....))).))), in data set [1], the folding enthalpy was -44.2 kcal/mol. In addition, the Tm in data set [2] was 51.5 °C.
On to GGTTGCCGAAAGGCACC (((.(((....)))))), for which the folding enthalpy in data set [1] was -14.5 kcal/mol. Further, in data set [2], the Tm is 59 °C.
